Laboratory results reported in ChEMBL document CHEMBL4145685, “Development of Second-Generation CDK2 Inhibitors for the Prevention of Cisplatin-Induced Hearing Loss” (J Med Chem, 2018).
Converted amounts (≈) assume the structure as drawn. The source made the active and inactive calls.

Tests used:
[1] = Protection against cisplatin-induced cell death in neonatal mouse HEI-OC1 cells assessed as reduction in caspase-3/7 activity; type: functional
[2] = tested on: Spiral organ of cochlea; assay: Protection against cisplatin-induced toxicity in P3 mouse cochlear explants assessed as increase in outer hair cell count incubated for 24 hrs by phalloidin staining based confocal microscopy; type: functional, tissue-based
[3] = target: CDK2/Cyclin A2 (Homo sapiens, UniProt P24941); assay: Inhibition of C-terminal His6-tagged human full length CDK2/N-terminal GST-tagged human full length Cyclin A using histone H1 and [gamma-32P]-ATP incubated for 30 mins by phosphorimage based assay; type: protein-complex assay
[4] = target: Glycogen synthase kinase-3 alpha (Homo sapiens) (UniProt P49840); assay: Inhibition of human full length GSK3alpha expressed in bacterial expression system at 1 uM
Summary of the method: (§1)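 Competition binding screen at 1 μM over a 468-kinase panel. Kinases were T7-phage-tagged (grown in E. coli BL21-derived host) or produced in HEK-293 cells with DNA tags. They bound to immobilized biotinylated ligand beads with compound for 1 h at room temperature in SeaBlock/PBS/Tween/DTT buffer. Eluted kinase was quantified by qPCR.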

[5] = target: Glycogen synthase kinase-3 beta (Homo sapiens) (UniProt P49841); assay: Inhibition of human full length GSK3beta expressed in mammalian expression system at 1 uM; summary of the method: as §1
[6] = target: Cyclin-dependent kinase 7 (Homo sapiens) (UniProt P50613); assay: Inhibition of human full length CDK7 expressed in mammalian expression system at 1 uM; summary of the method: as §1
[7] = tested on: Spiral organ of cochlea; assay: Protection against cisplatin-induced toxicity in P3 mouse cochlear explants assessed as increase in outer hair cell count at 150 nM incubated for 24 hrs by phalloidin staining based confocal microscopy; type: functional, tissue-based
Summary of the method: (§2)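 P3 FVB mouse cochleae were cultured on filters in DMEM with 1% FBS and 50 μg/mL ampicillin, 37 °C, 5% CO2, for 1 d. They were pretreated with compound 1 h, then given cisplatin 150 μM plus compound for 1 d. Fixed in 4% PFA, phalloidin-stained, confocal imaged. OHCs counted per 160 μm; medium-only = full protection, cisplatin-only = none.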

[8] = tested on: Mus musculus; assay: Toxicity in adult FVB mouse at 2 to 50 uM dosed to each left ear by transtympanic injection after 15 days; type: organism-based; conditions: in vivo, other, 360 h
Summary of the method: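 Adult FVB mice, blinded and randomized, received transtympanic left-ear 2, 10 or 50 μM compound or vehicle (PBS + 0.5% DMSO, 5 μL). Dosing was a single injection, or two injections 24 h apart in one series. Three to four mice per group. ABRs were recorded at 8, 16, 32 kHz after 15 days.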

[9] = tested on: Mus musculus; assay: Protection against cisplatin-induced ototoxicity in adult FVB mouse assessed as reduction in auditory brainstem response threshold elevation by measuring ABR threshold shits at 16 kHz dosed at 50 uM administered to each left ear by transtympanic injection dosed 1 hr before cisplatin injection and measured after 15 days; type: functional
Summary of the method: (§3)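 P30 FVB mice under isoflurane got a single 5 μL transtympanic injection (50 μM in saline with 0.5% DMSO, or vehicle) into the left ear. Cisplatin was given i.p. 1 h later. Closed-field left-ear ABR thresholds were taken before treatment and at day 15. Shift is post minus pre. Mice losing <10% bodyweight were excluded. Mean ± SEM, paired 2-tailed t-test.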

[10] = tested on: Mus musculus; assay: Protection against cisplatin-induced ototoxicity in adult FVB mouse assessed as reduction in outer hair cell loss in middle basal turn at 32 kHz dosed at 50 uM administered to each left ear by transtympanic injection dosed 1 hr before cisplatin injection and measured after 15 days; type: functional, organism-based
Summary of the method: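 After day-15 ABR, cochleae were harvested from transtympanically dosed, cisplatin-treated adult FVB mice. Organ of Corti was stained with phalloidin, anti-parvalbumin and DAPI. OHCs were counted per 160 μm in the 32-kHz (middle basal turn) region. Mean ± SEM, paired 2-tailed t-test.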

[11] = tested on: Spiral organ of cochlea; assay: Protection against cisplatin-induced toxicity in P3 mouse cochlear explants assessed as increase in outer hair cell count at 100 to 500 nM incubated for 24 hrs by phalloidin staining based confocal microscopy; type: functional, tissue-based; summary of the method: as §2
[12] = tested on: Mus musculus; assay: Protection against cisplatin-induced ototoxicity in adult FVB mouse assessed as reduction in auditory brainstem response threshold elevation by measuring ABR threshold shits at 32 kHz dosed at 50 uM administered to each left ear by transtympanic injection dosed 1 hr before cisplatin injection and measured after 15 days; type: functional; summary of the method: as §3
[13] = tested on: Mus musculus; assay: Protection against cisplatin-induced ototoxicity in adult FVB mouse assessed as hearing thresholds at 32 kHz dosed at 50 uM administered to each left ear by transtympanic injection dosed 1 hr before cisplatin injection and measured after 15 days; type: functional, organism-based
Summary of the method: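 P30 FVB mice under isoflurane received 5 μL compound in PBS + 0.5% DMSO into the left ear by transtympanic 33-gauge cannula; vehicle controls matched. Cisplatin i.p. 1 h later; one regimen added a second injection 24 h after cisplatin. Left-ear closed-field ABR thresholds at 8, 16, 32 kHz were taken before treatment and at day 15. Threshold shift is reported as mean ± SEM, paired 2-tailed t-test. Mice losing <10% bodyweight were excluded.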

[14] = Solubility of the compound in citrate phosphate buffered saline incubated for 18 hrs by UV spectroscopy; type: physicochemical; conditions: buffer
Summary of the method: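 A 10 mM DMSO stock was diluted into buffer and held 18 h at room temperature. It was then filtered and mixed 1:1 with 1-propanol. UV spectrum (250–500 nm) AUC was compared with a reference of stock in 1-propanol/isotonic citrate PBS. Triplicate.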

[15] = Mus musculus, HEI-OC1, read-out: EC50

Cyclin-dependent kinase 7 (Homo sapiens), sequence (P50613 whole entry): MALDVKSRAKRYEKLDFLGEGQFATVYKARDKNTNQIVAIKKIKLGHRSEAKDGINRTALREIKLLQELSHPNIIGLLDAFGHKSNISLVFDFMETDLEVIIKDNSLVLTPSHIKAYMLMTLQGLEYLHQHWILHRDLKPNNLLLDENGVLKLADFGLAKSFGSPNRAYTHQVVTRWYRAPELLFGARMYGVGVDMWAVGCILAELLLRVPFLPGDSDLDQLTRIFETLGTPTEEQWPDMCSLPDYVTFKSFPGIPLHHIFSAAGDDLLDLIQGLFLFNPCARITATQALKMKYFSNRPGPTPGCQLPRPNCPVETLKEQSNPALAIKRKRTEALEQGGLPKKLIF
Glycogen synthase kinase-3 beta (Homo sapiens), sequence (P49841 whole entry, looked up): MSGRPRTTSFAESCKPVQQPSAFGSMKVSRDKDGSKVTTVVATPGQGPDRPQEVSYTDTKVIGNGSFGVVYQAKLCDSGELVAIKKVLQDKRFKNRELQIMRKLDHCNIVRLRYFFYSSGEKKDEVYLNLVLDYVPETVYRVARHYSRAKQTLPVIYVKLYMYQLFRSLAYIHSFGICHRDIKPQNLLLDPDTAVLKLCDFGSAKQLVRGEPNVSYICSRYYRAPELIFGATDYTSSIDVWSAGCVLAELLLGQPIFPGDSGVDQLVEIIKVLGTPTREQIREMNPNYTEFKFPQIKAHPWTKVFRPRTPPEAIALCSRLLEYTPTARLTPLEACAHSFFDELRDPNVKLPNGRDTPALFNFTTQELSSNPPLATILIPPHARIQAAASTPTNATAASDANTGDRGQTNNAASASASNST
Glycogen synthase kinase-3 alpha (Homo sapiens), sequence (P49840 2-483 limits assumed): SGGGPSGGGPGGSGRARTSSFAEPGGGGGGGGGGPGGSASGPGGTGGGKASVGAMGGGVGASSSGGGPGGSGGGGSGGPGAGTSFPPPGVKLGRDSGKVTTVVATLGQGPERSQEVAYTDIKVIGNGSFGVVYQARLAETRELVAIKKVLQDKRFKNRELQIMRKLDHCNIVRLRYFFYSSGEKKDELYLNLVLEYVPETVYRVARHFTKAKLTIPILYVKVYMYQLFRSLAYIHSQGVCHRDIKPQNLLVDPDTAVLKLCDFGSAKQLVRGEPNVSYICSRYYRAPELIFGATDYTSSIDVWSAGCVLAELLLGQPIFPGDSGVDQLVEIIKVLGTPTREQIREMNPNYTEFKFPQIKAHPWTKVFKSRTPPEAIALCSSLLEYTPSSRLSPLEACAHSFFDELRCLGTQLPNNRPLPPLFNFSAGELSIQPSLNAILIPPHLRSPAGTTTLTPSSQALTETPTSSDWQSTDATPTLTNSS

Row | Structure (SMILES) | EC50 [1] | EC50 [1, 15] [µM] | further results
1 | CCCNC(=O)c1c(NC(=O)c2ccc(Cl)cc2Cl)cnn1C | Not Active | – | –
2 | NS(=O)(=O)c1ccc(N/N=C2\C(=O)Nc3ccc(Br)cc32)cc1 | – | 0.127 | EC50 [2]: 1 µM
3 | CCn1cc(NC(=O)c2ccc(Cl)cc2Cl)c(C(=O)Nc2ccccc2)n1 | – | 31.1 | IC50 [3]: > 10 µM
4 | NS(=O)(=O)c1ccc(CCNc2nccc(-c3ccccn3)n2)cc1 | Not Active | – | –
5 | Cc1[nH]nc(C(N)=O)c1NC(=O)C(C)NC(=O)c1ccc(Cl)cc1 (configuration not stated) | Not Active | – | –
6 | O=C1Cc2c([nH]c3ccc(Br)cc23)-c2ccccc2N1 [KENPAULLONE] | – | 0.349 | EC50 [2]: 0.15 µM; inhibition [4]: Active; inhibition [5]: Active; inhibition [6]: Active
7 | CCCNC(=O)c1c(NC(=O)c2cc(S(=O)(=O)N(C)C)c(Cl)cc2Cl)cnn1C | Not Active | – | –
8 | N#Cc1ccc2c(c1)/C(=C1/C=CC(CN3CCOCC3)=CN1)C(=O)N2 | – | 3.63 | EC50 [2]: 15 µM
9 | Cn1cc(NC(=O)c2c(Cl)cccc2Cl)c(C(=O)NC2CCN(C(=O)c3c(Cl)cccc3Cl)CC2)n1 | – | > 49.4 | IC50 [3]: > 10 µM
10 | O=C(Nc1ccc(F)cc1)c1n[nH]cc1NC(=O)C1CCCCC1 | – | > 32.2 | –
11 | Cc1nc(-c2ccnc(N)n2)cn1Cc1c(Cl)cccc1Cl | Not Active | – | –
12 | O=C(N[C@H]1CCCNC1)c1n[nH]cc1NC(=O)c1c(F)cccc1F | – | > 37.9 | –
13 | CN[C@@H]1CCN(C(=O)c2ccc(Nc3ncc(F)c(-c4cnc(C)n4C(C)C)n3)cc2)C1 | Not Active | – | –
14 | O=C(N[C@H]1CC[C@H](O)CC1)c1n[nH]cc1NC(=O)c1c(F)cccc1F | – | – | Activity [7]: Active; Activity [8]: Non-Toxic; Activity [9]: 10 dB; Activity [10]: inactive; inhibition [4]: Active; inhibition [5]: Active; inhibition [6]: Active
15 | N[C@H]1CC[C@H](NC(=O)c2n[nH]cc2NC(=O)c2c(F)cccc2F)CC1 | – | > 33.5 | –
16 | CC[C@H](CO)Nc1nc(NCc2ccccc2O)c2ncn(C(C)C)c2n1 [OLOMOUCINE II] | – | 0.595 | EC50 [2]: 3 µM
17 | CCC(Nc1nccc(-c2ccccn2)n1)c1ccc(S(C)(=O)=O)cc1 (configuration not stated) | Not Active | – | –
18 | CN(Cc1nccn1Cc1ccccc1)c1nccc(-c2ccccn2)n1 | Not Active | – | –
19 | CCCNC(=O)c1c(NC(=O)c2ccccc2Cl)cnn1C | Not Active | – | –
20 | Cc1ccc(-c2ccnc(NCC(C)n3nc(C)cc3C)n2)c(C)n1 (configuration not stated) | Not Active | – | –
21 | c1ccc(Nc2nccc(-c3ccccn3)n2)cc1 | Not Active | – | –
22 | CCn1cc(NC(=O)c2ccc(Cn3cc(Cl)cn3)cc2)c(C(=O)NC2CCCC2)n1 | – | 5.04 | IC50 [3]: > 10 µM
23 | CCn1cc(NC(=O)c2c(F)cccc2F)c(C(=O)NCC(C)C)n1 | Not Active | – | –
24 | O=C(Nc1c[nH]nc1C(=O)Nc1ccc(F)cc1)c1ccccc1 | – | > 33.2 | –
25 | O=C(NC1CCNCC1)c1n[nH]cc1NC(=O)c1c(Cl)cccc1Cl | – | – | Activity [11]: inactive; inhibition [4]: Active; inhibition [5]: Active; inhibition [6]: Active
26 | O=C(NC1CCCCC1)c1n[nH]cc1NC(=O)c1c(F)cccc1F | – | > 27.3 | –

Row | Structure (SMILES) | EC50 [1] | EC50 [1, 15] [µM] | further results
27 | Cn1ncc(NC(=O)c2ccccc2Cl)c1C(=O)N1CCCCC1 | Not Active | – | –
28 | O=C(NC1CCNCC1)c1n[nH]cc1NC(=O)c1c(F)cc(F)cc1F | – | > 30.9 | –
29 | CC(C)CNC(=O)c1c(NC(=O)c2ccc(COCC(F)(F)C(F)F)cc2)cnn1C | Not Active | – | –
30 | O=C(NC1CCN(C(=O)c2c(Cl)cccc2Cl)CC1)c1n[nH]cc1NC(=O)c1c(Cl)cccc1Cl | – | 0.459 | IC50 [3]: 0.76 µM; Activity [7]: inactive
31 | O=C(Nc1ccc(F)cc1)c1n[nH]cc1NC(=O)c1c(F)cccc1F | – | – | Activity [7]: inactive
32 | COc1cccc(F)c1C(=O)Nc1c[nH]nc1C(=O)NC1CCNCC1 | – | > 37.2 | –
33 | Cc1[nH]nc(C(N)=O)c1NC(=O)c1ccc(OCC2CC2)cc1 | Not Active | – | –
34 | O=C(NC1CCNCC1)c1n[nH]cc1NC(=O)c1c(F)cccc1F | – | 22.5 | –
35 | Cc1[nH]nc(C(N)=O)c1NC(=O)c1cc(F)cc(Br)c1 | Not Active | – | –
36 | CNC(=O)c1nn(C)cc1NC(=O)c1ccccc1Cl | Not Active | – | –
37 | Cc1ncc(-c2ccnc(Nc3ccc(S(C)(=O)=O)cc3)n2)n1C(C)C [AZD-5438] | – | – | Activity [8]: Non-Toxic; Activity [12]: 14 dB; Activity [10]: Active; Activity [13]: Active; inhibition [4]: Active; inhibition [5]: Active; inhibition [6]: Active; solubility [14]: 68.8 µM (≈ 25.6 µg/mL)
38 | CCn1ccnc1CN(C)c1nccc(-c2ccc(C)nc2C)n1 | Not Active | – | –
39 | Cc1ccc(C(=O)Nc2c(C(=O)N(C)C)nn(C)c2C)cc1 | Not Active | – | –
40 | CCCNC(=O)c1c(NC(=O)c2cc(S(=O)(=O)N3CCCC3)c(Cl)cc2Cl)cnn1C | Not Active | – | –
41 | Cc1cc(Br)ccc1C(=O)Nc1c(C(N)=O)n[nH]c1C | Not Active | – | –
42 | COc1ccc2c(c1)/C(=C/c1cnc[nH]1)C(=O)N2 [SU-9516] | – | 1.59 | EC50 [2]: 6 µM
43 | O=C(NCC1CC1)c1n[nH]cc1NC(=O)c1c(F)cccc1F | – | 0.044 | Activity [7]: inactive
44 | Cn1cc(NC(=O)c2ccc(Cl)cc2Cl)c(C(=O)NCCc2ccco2)n1 | Not Active | – | –
45 | NS(=O)(=O)c1ccc(CNc2nccc(-c3ccccn3)n2)cc1 | Not Active | – | –
46 | CCn1cc(NC(=O)c2ccc(COCC(F)(F)F)cc2)c(C(=O)NCC(C)C)n1 | – | 6.75 | IC50 [3]: > 10 µM
47 | Cn1ncc(NC(=O)c2n[nH]cc2Cl)c1C(=O)N1CCCCC1 | Not Active | – | –
48 | O=C(Cc1ccccc1)Nc1c[nH]nc1C(=O)Nc1ccc(F)cc1 | – | > 32.7 | –
49 | Cn1ncc(NC(=O)c2ccc(Cl)cc2Cl)c1C(=O)NCc1ccco1 | Not Active | – | –
50 | CCn1cc(NC(=O)c2ccccc2Cl)c(C(=O)NCC(C)C)n1 | Not Active | – | –
51 | Cc1[nH]nc(C(N)=O)c1NC(=O)c1cc(F)c(F)c(F)c1 | Not Active | – | –
